Data taken from ChEMBL document CHEMBL1129241, “Immunosuppressive cyclolignans” (J Med Chem, 1996).
In brackets after ≈: the same amount, converted by molar mass.

Columns and labels:
[1] = Non cytotoxic IM activity index which is the ratio of IC50 of LcV to IC50 of MLR; type: functional
Mus musculus [2] = species: Mus musculus; assay: (§1) Compound was tested for Immunosuppression activity by mixed lymphocyte reaction (MLR) in murine splenocytes of mice; type: functional
In short: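 Two-way MLR: Balb/c and C57Bl/6 splenocytes combined in wells holding dried compound (eight dilutions, 10 to 3.33 × 10^-6 mg/mL, applied in EtOH and evaporated; duplicates). Incubated 96 h at 37 °C, 5% CO2, then pulsed 15 h with [3H]thymidine. Incorporated label counted after glass-fibre filtration. Proliferation expressed as percent of control; IC50 interpolated.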

[3] = Compound was tested for Cytotoxic activity by lymphocyte viability assay.; conditions: Mus musculus
In short: (§2)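 Balb/c mouse splenocytes alone, added to wells holding dried test compound (eight dilutions, 10 to 3.33 × 10^-6 mg/mL, applied in EtOH and evaporated); culture-medium wells serve as nonspecific control. Incubated 96 h at 37 °C, 5% CO2, then MTT added; formazan dissolved in 2-propanol and absorbance read at 570 nm.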

Mus musculus [4] = species: Mus musculus; assay: as §1; type: functional, organism-based
In short: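 Two-way mixed lymphocyte reaction using splenocytes from Balb/c and C57Bl/6 mice, combined in equal volumes. Compounds were dissolved in absolute EtOH and tested at eight dilutions from 10 to 3.33 × 10^-6 mg/mL, in duplicate, with the solvent dried onto the wells. Cultures ran 96 h at 37 °C in 5% CO2, then were pulsed 15 h with [3H]thymidine. Incorporation was counted by scintillation; IC50 was interpolated from % proliferation relative to control.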

[5] = Compound was tested for Cytotoxic activity by lymphocyte viability assay; conditions: Mus musculus; in short: as §2

Structure (SMILES)	Selectivity index [1]	IC50 (Mus musculus [2]) [µg/mL]	IC50 [3] [µg/mL]	IC50 (Mus musculus [4]) [µg/mL]	IC50 [5] [µg/mL]
COc1cc([C@@H]2c3cc4c(cc3C(=O)[C@H]3COC(=O)[C@H]23)OCO4)cc(OC)c1O	>2	11.8 (≈ 29.6 µM)	> 25		
COC(=O)[C@@H]1[C@H](c2cc(OC)c(OC)c(OC)c2)c2cc3c(cc2C(=O)[C@H]1CO)OCO3	>18	1.41 (≈ 3.17 µM)	> 25		
COc1cc(C2C3=C(COC3=O)Cc3cc4c(cc32)OCO4)cc(OC)c1OC (configuration not stated)	>3333		27.5 (≈ 69.4 µM)	0.00825 (≈ 0.0208 µM)	
COc1cc([C@@H]2c3cc4c(cc3C3=NOC[C@H]3[C@@H]2C(=O)O)OCO4)cc(OC)c1OC	>3333	< 0.009	30 (≈ 70.2 µM)		
COc1cc(C2c3cc4c(cc3CC3COC(=O)C32)OCO4)cc(OC)c1OC(C)=O (configuration not stated)	220		15.8 (≈ 37.1 µM)	0.0718 (≈ 0.168 µM)	
COc1cc([C@@H]2c3cc4c(cc3[C@@H](O)[C@H]3COC(=O)[C@H]23)OCO4)cc(OC)c1OC [EPIPODOPHYLLOTOXIN]	>284	0.229 (≈ 0.553 µM)	> 65		
COc1cc([C@@H]2c3cc4c(c(O)c3C[C@H]3COC(=O)[C@@H]32)OCO4)cc(OC)c1OC [BETA-PELTATIN A]	>2085	< 0.00945	19.7 (≈ 47.5 µM)		
COc1cc(C2c3cc4c(cc3[C@@H](OC(C)=O)C3COC(=O)C23)OCO4)cc(OC)c1OC(C)=O (some centres not stated)	50		22.8 (≈ 47.1 µM)	0.453 (≈ 0.935 µM)	
COc1cc([C@@H]2c3cc4c(cc3[C@H](O)[C@H]3COC(=O)[C@H]23)OCO4)cc(OC)c1OC [PODOFILOX]	>2190			< 0.128	280 (≈ 676 µM)
COC(=O)[C@@H]1[C@H](c2cc(OC)c(OC)c(OC)c2)c2cc3c(cc2C2=NN(C(C)=O)C[C@H]21)OCO3	>13	7.68 (≈ 15.9 µM)	> 100		
COc1cc([C@@H]2c3cc4c(c(O)c3C[C@H]3COC(=O)[C@@H]32)OCO4)cc(OC)c1O	>2586	< 0.00495	12.8 (≈ 32 µM)		
COc1cc([C@@H]2c3cc4c(cc3C3=NN(c5ccccc5)C[C@H]3[C@@H]2COC(C)=O)OCO4)cc(OC)c1OC	>11	9.29 (≈ 17.5 µM)	> 100		
COC(=O)[C@@H]1[C@H](c2cc(OC)c(OC)c(OC)c2)c2cc3c(cc2C2=NN(c4ccc(C)cc4)C[C@H]21)OCO3	>31	0.848 (≈ 1.6 µM)	> 26		
COc1cc([C@@H]2c3cc4c(cc3C[C@H]3COC(=O)[C@@H]32)OCO4)cc(OC)c1O [4'-DEMETHYLDEOXYPODOPHYLLOTOXIN]	4097	0.00281 (≈ 0.00731 µM)	11.5 (≈ 29.9 µM)		
